Assay outcomes from PubChem.
HTRA1 inh: blocks human HTRA1 serine peptidase; inhibition, % at 5.96 µM; hit rate 0.5% among 340,000; AID 504803; Q92743; recombinant HTRA1, FP-rhodamine activity-based probe, fluorescence polarization; in the data active means inhibition above about 36%
TCR-CD3 inh: inhibitors of human TCR-CD3 interaction | TAMRA-labeled TCR probe fluorescence, biochemical | inhibition, % at 9.4 µM | hit rate 0.37% among 360,000 | AID 651800; in the data active means inhibition above about 19%;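 further: recombinant mutant TCR 2C K166C tagged with TAMRA read by polarization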
ARNT TACC3 PPI: disruptors of human ARNT/TACC3 interaction; AlphaScreen His-ARNT PAS-B/GST-TACC3 binding, luminescence; TACC3 fragment carries E629A point mutation; inhibition, % at 9.99 µM; hit rate 0.66% among 390,000; AID 623870;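 active means mean inhibition of replicates at least 50% and at least half of replicates each reaching 50%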
ABHD4 inh: ABHD4 (mouse) inhibition, primary FP screen; Q8VD66; purified mABHD4, FP-Rh probe fluorescence polarization; inhibition, % at 8.92 µM; hit rate 0.54% among 370,000; AID 720543;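 active means inhibition exceeding the mean over every tested compound plus 3 SD, cut at about 30% in these data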
Target sequence (Q8VD66 whole entry, looked up): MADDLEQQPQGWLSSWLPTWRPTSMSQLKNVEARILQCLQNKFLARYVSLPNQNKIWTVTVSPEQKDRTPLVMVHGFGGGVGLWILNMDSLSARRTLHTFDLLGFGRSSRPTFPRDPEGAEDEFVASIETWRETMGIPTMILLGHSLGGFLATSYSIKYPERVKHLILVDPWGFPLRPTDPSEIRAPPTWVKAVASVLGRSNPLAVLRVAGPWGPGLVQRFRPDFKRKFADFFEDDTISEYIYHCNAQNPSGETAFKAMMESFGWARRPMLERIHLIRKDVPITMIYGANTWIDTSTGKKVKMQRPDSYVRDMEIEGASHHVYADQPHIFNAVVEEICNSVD
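System: mouse ABHD4 enzyme, wild type / Medium: HEPES pH 7.0, NaCl, Pluronic buffer / Reagent: FP-Rh activity-based fluorescent probe / Control set: S159A mutant high control, sample median low control / Detection: fluorescence polarization with parallel and perpendicular emission, 525/598 nm / Schedule: 45 min + 60 min at 25 °C / Compound dosing: 8.92 µM, single dose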
SIAE primary: blocks human sialic acid acetylesterase; hit rate 0.69% among 370,000; SIAE FP-Rh probe binding, fluorescence polarization; inhibition, % at 9.66 µM; AID 1053197;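 active means inhibition above a cutoff: mean of compounds within the control limits plus 3 SD of those, cut at about 17% in these data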
SIAE confirm: confirmation of human SIAE inhibitors; shares compounds with SIAE primary; SIAE FP-Rh activity-based probe, fluorescence polarization; inhibition, % at 9.66 µM; hit rate 13% among 2,300; AID 1117263;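 active means mean inhibition of the replicates above the hit cutoff set in the primary screen, cut at about 17% in these data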;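 further: inhibitors lower polarization as more probe stays unbound to SIAE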
Hits are given with their value; 0 = inactive; - = not tested or not shown. Most compounds without a hit are left out; they make up all but 1.8% or so of the library.

SMILES	HTRA1 inh	TCR-CD3 inh	ARNT TACC3 PPI	ABHD4 inh	SIAE primary	SIAE confirm
Cc1ccc(S(=O)(=O)N2CCN(C(=O)CCC(=O)NCc3ccc(F)cc3)CC2)cc1	0	0	0	0	18	0
Cc1ccc(C(=O)OCC(=O)Nc2ccccc2)cc1NC(=O)c1ccco1	0	0	0	0	0	-
O=C(NCCc1csc(-c2cccnc2)n1)c1ccc(Br)o1	0	0	0	0	17.5	0
COc1cc(/C=N/NC(=O)c2ccc(COc3cc(C)ccc3C(C)C)cc2)cc(OC)c1O	0	0	0	0	21.9	0
O=[N+]([O-])c1ccccc1/C=N/n1c(-c2cccnc2)n[nH]c1=S	0	0	0	0	17	0
Cc1noc(C)c1COC(=O)c1csc2c1CCC(C)C2 (configuration not stated)	0	0	0	0	20.1	0
C[C@H]1CN([C@@H](C)CO)C(=O)c2cc(C3=CCCC3)cnc2O[C@H]1CN(C)C(=O)CN(C)C	-	-	0	-	-	-
COCC(=O)Nc1ccc2c(c1)C(=O)N(C)[C@@H]1CC[C@H](CC(=O)NCCc3ccncc3)O[C@@H]1CO2	-	-	0	-	-	-
Cc1nc(NCCCn2ccnc2)c2ccccc2n1	0	0	0	0	0	-
CCOC(=O)Cn1c(=O)oc2cc(S(=O)(=O)NCCCc3ccccc3)ccc21	0	0	0	0	0	-
Cc1cc(N/N=C/c2c(O)ccc3ccccc23)nc(-c2ccccc2O)n1	0	0	0	0	20.6	0
C[C@H](CO)N1C[C@H](C)[C@@H](CN(C)C(=O)NC2CCCCC2)Oc2ccc(NC(=O)C3CC3)cc2CC1=O	-	-	0	-	-	-
Cc1cnc(CN(C)C(=O)c2ccc3oc(Cc4ccc(Cl)cc4)nc3c2)[nH]1	0	0	0	0	17.6	0
C[C@H]1CN([C@@H](C)CO)C(=O)c2cc(NS(=O)(=O)c3ccc(Cl)cc3)ccc2O[C@@H]1CN(C)Cc1ccc2c(c1)OCO2	-	-	0	-	-	-
O=C(C[C@@H]1CC[C@@H]2[C@H](COC[C@@H](O)CN2C(=O)Nc2ccc(F)cc2)O1)NCCc1ccccc1	-	-	0	-	-	-
C[C@@H]1CN([C@@H](C)CO)S(=O)(=O)c2ccc(C#CCN(C)C)cc2O[C@@H]1CN(C)C	-	-	0	-	-	-
Cc1ccc(N(CC(=O)NC2CCCC2)C(=O)CCC(=O)Nc2nccs2)cc1C	0	0	0	0	18	0
Oc1ccc2ccccc2c1N=Nc1ccc(F)cc1	0	0	0	0	0	-
COc1cccc(-c2ccc3n(c2=O)C[C@@H]2[C@@H](CO)[C@H](C(=O)NC4CCC4)N[C@H]32)c1	-	-	0	-	-	-
Cc1cc(C(=O)N/N=C/c2c(C)n(C)c3ccccc23)n[nH]1	0	0	0	0	0	-
Cc1ccccc1S(=O)(=O)N1C[C@@H](O)COC[C@H]2O[C@H](CC(=O)N3CCOCC3)CC[C@@H]21	-	-	0	-	-	-
CCCN1[C@H](C(=O)N2CCOCC2)[C@@H](CO)[C@@H]2Cn3c(ccc(-c4ccccc4)c3=O)[C@@H]21	-	-	0	-	-	-
C/C(=N\Nc1nc2ccccc2[nH]1)c1ccc2c(c1)OCCO2	0	0	0	0	19.8	0
COc1cc(/C=C2/C(=O)NN(c3cccc(C)c3)C2=O)cc([N+](=O)[O-])c1O	0	0	0	0	0	-
O=C(C[C@H]1C=C[C@@H](NC(=O)CC2CC2)[C@H](CO)O1)NCc1ccc(Cl)cc1	-	-	0	-	-	-
SMILES	HTRA1 inh	TCR-CD3 inh	ARNT TACC3 PPI	ABHD4 inh	SIAE primary	SIAE confirm
COc1ccc(S(=O)(=O)N(C)C[C@H]2OCCCC[C@@H](C)Oc3ccc(NC(=O)CCC(F)(F)F)cc3C(=O)N([C@@H](C)CO)C[C@@H]2C)cc1	-	-	0	-	-	-
COc1ccccc1S(=O)(=O)N[C@H]1C=C[C@@H](CC(=O)N2CCN(C)CC2)O[C@@H]1CO	-	-	0	-	-	-
CCC(=O)Nc1ccc2c(c1)C(=O)N(C)[C@H]1CC[C@H](CC(=O)NCCCN(C)C)O[C@@H]1CO2	-	-	0	-	-	-
C[C@H](CO)N1C[C@H](C)[C@H](CN(C)S(C)(=O)=O)OCCCC[C@H](C)Oc2ccc(NS(C)(=O)=O)cc2C1=O	-	-	0	-	-	-
COc1c(OC(C)=O)ccc(/C=C/c2ccc3cccc(OCc4ccccc4)c3n2)c1[N+](=O)[O-]	0	0	0	0	27.5	0
Cc1ccccc1N=C1Nc2ccccc2N[C@]12C[C@H]1CCC(=O)N3CC[C@@H](C2)[C@@H]13	0	0	0	0	18	0
C[C@@H]1CN([C@@H](C)CO)C(=O)c2cc(NC(=O)C3CC3)ccc2O[C@@H]1CN(C)C(=O)Nc1ccc2c(c1)OCO2	-	-	0	-	-	-
Cc1cc2nc(C)c(Cl)c(=O)n2[nH]1	0	0	0	0	35	0
CC1=C/C(=C(/c2ccc(O)c(C)c2)c2ccccc2S(=O)(=O)O)C=CC1=O	0	0	0	0	0	-
O=C(CN1CCN(c2ccc(O)cc2)CC1)Nc1cc(S(=O)(=O)N2CCCCC2)ccc1Cl	0	0	0	0	20.8	0
C=CC[C@@]1(C(=O)NCCCOC)N=C(c2ccc(OCCCO)cc2)O[C@@H]1c1ccccc1	-	-	0	-	-	-
c1ccc2c(c1)CCN(c1nc3ccccc3n3cnnc13)C2	0	0	0	0	18.0	0
CCCCCC(=O)Nc1ccc(-c2csc(N)n2)cc1	0	0	0	0	17.8	0
O=C1C(C=Nc2ccccc2)=C(O)c2ccccc21	0	0	0	0	0	-
C[C@@H]1CCCCO[C@@H](CN(C)C(=O)c2ccncc2)[C@H](C)CN([C@@H](C)CO)C(=O)c2cc(NS(=O)(=O)c3ccc(F)cc3)ccc2O1	-	-	0	-	-	-
CCn1c(-c2ccccc2)csc1=Nc1ccc(O)cc1	0	0	0	0	25.3	0
CCOC(=O)Cc1c(Sc2ccccc2)c2cc(C)ccc2n1C	0	0	0	0	0	-
CCOC(=O)C(NC(=O)Nc1ncccn1)(Oc1ccccc1)C(F)(F)F (configuration not stated)	0	0	0	0	24	0
O=S(=O)(c1ccc(Cl)c(NC(=S)N/N=C/c2ccc(O)cc2)c1)N1CCOCC1	0	0	0	0	17.9	0
CCCNC(=O)Nc1ccc2c(c1)C(=O)N(C)C[C@@H](OC)[C@H](C)CN(Cc1cncnc1)[C@H](C)CO2	-	-	0	-	-	-
Cc1cc2ccccn2c1C(=O)c1ccc(S(=O)(=O)N(C)C)cc1	0	0	0	0	19	0
Cc1ccc(NC(=O)c2ccc(S(=O)(=O)N(C)c3ccccc3)cc2)cc1S(=O)(=O)N1CCOCC1	0	0	0	0	18	0
O=C(NCC1CC1)[C@H]1[C@H](CO)[C@H]2Cn3c(ccc(-c4cccc(F)c4)c3=O)[C@H]2N1CC1CCOCC1	-	-	0	-	-	-
CCOCCCNCC(=O)N1CCN(S(=O)(=O)c2ccc(C)cc2)CC1	0	0	0	0	17	0
CN(C)CC(=O)Nc1ccc2c(c1)[C@H]1C[C@H](CC(=O)NCc3cccc(F)c3)O[C@@H](CO)[C@H]1O2	-	-	0	-	-	-
COc1ccccc1NC(=O)c1cc2c(CO)cnc(C)c2oc1=Nc1cc(OC)c(OC)c(OC)c1	0	0	0	0	18.5	0
COc1ccc2oc(=O)c(C(=O)NCc3ccc(F)cc3)cc2c1	0	0	0	0	62	0
